Assay results reported in publication PMC2804273 (Journal of Medicinal Chemistry, 2009).

Test system: BSF T. brucei brucei strain Lister 427
Assay: Alamar blue viability test, cytotoxicity against cultured parasites
Type: cell-based, Trypanosoma brucei brucei
Settings: ED50 determined in the presence of sub-ED50 MTX (0.5-2.5 μM)
Procedure, shortened: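 Bloodstream-form T. brucei brucei Lister 427, grown at 37 °C and 5% CO2 in HMI-9 with 10% fetal calf serum, high folate left unreduced, and neomycin pressure to keep T7 polymerase and tetracycline repressor. […] Values are mean ± std dev (n = 4). Synergy was judged by comparing the area under the slope with half the product of the two ED50 values.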

| Compound | Interaction in combination with MTX (synergy) |
| --- | --- |
| CCc1nc(N)nc(N)c1-c1ccc(Cl)cc1 [PYR, pyrimethamine] | does not act synergistically |
| N#Cc1c(-c2ccc3c(c2)OCO3)[nH]c2nc(N)[nH]c(=O)c12 [compound 13] | acts synergistically |
